Measured values published in ChEMBL document CHEMBL4038277, “Design, synthesis and biological evaluation of 7-methylimidazo[1,5-a]pyrazin-8(7H)-one derivatives as BRD4 inhibitors” (Bioorg Med Chem, 2017).

Experiments:
HL-60 = experiment: Antiproliferative activity against BRD4-sensitive human HL60 cells after 72 hrs by CCK8 assay; assay type: functional, cell-based; conditions: HL-60, 72 h
Outline: (§1)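 Cells seeded at 1 × 10^4 per well in 100 µL IMDM with 20% FBS. After 12 h, triple-diluted compound series added in 50 µL. Read 72 h after seeding: CCK-8 reagent added, 4 h at 37 °C, absorbance at 450 nm, blank-corrected relative to untreated control. IC50 fitted from the curve. Means ± SD from three independent experiments.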

K562 = experiment: Antiproliferative activity against BRD4-independent human K562 cells after 72 hrs by CCK8 assay; assay type: functional, cell-based; conditions: K562, 72 h; outline: as §1
MV4-11 = experiment: Antiproliferative activity against BRD4-sensitive human MV411 cells after 72 hrs by CCK8 assay; assay type: functional, cell-based; conditions: MV4-11, 72 h; outline: as §1
[1] = molecular target: T1, Bromodomain-containing protein 4 (Homo sapiens, UniProt O60885); experiment: Inhibition of BRD4-BD1 (44 to 168 residues) (unknown origin) using histone H4 peptide as substrate preincubated for 15 mins followed by addition of substrate measured after 60 mins by AlphaScreen assay
[2] = molecular target: T1, Bromodomain-containing protein 4; experiment: Inhibition of BRD4-BD2 (333 to 460 residues) (unknown origin) using histone H4 peptide as substrate preincubated for 15 mins followed by addition of substrate measured after 60 mins by AlphaScreen assay
[3] = molecular target: T1, Bromodomain-containing protein 4; experiment: Inhibition of recombinant human His-tagged BRD4-BD1 expressed in bacteria using biotinylated H4-tetraacetyl peptide as substrate after 20 mins by AlphaScreen assay

Compound | IC50 (HL-60) | IC50 (K562) | IC50 (MV4-11) | IC50 [1] | IC50 [2] | Ki [3]
Cc1sc2c(c1C)C(c1ccc(Cl)cc1)=N[C@@H](CC(=O)OC(C)(C)C)c1nnc(C)n1-2 | 110 nM | 9120 nM | 80 nM |  |  | 
CC(=O)Nc1ccc(CNc2cccc(Oc3ccc(S(C)(=O)=O)cc3-c3cn(C)c(=O)c4cncn34)c2)cc1 |  |  |  | 380 nM | 180 nM | 
Cn1cc(-c2cc(S(C)(=O)=O)ccc2Oc2ccc(F)cc2F)n2cncc2c1=O | 2860 nM | > 10000 nM | 1850 nM | 520 nM | 580 nM | 
CCS(=O)(=O)c1ccc(Oc2cccc(NS(=O)(=O)c3ccccc3F)c2)c(-c2cn(C)c(=O)c3cncn23)c1 |  |  |  | 240 nM | 170 nM | 
CCS(=O)(=O)c1ccc(Oc2cccc(NCc3ccc(NC(C)=O)cc3)c2)c(-c2cn(C)c(=O)c3cncn23)c1 | 2860 nM | > 10000 nM | 170 nM | 130 nM | 40 nM | 
Cn1cc(-c2cc(S(C)(=O)=O)ccc2Oc2cccc(NCc3ccc(C#N)cc3)c2)n2cncc2c1=O | 6100 nM | > 10000 nM | 4200 nM | 350 nM | 180 nM | 
CCS(=O)(=O)c1ccc(Oc2ccc(F)cc2F)c(-c2cn(C)c(=O)c3cncn23)c1 | 620 nM | > 10000 nM | 410 nM | 240 nM | 260 nM | 
Cn1cc(-c2cc(S(C)(=O)=O)ccc2Oc2cccc(NCc3ccc(F)cc3)c2)n2cncc2c1=O | 1400 nM | > 10000 nM | 950 nM | 680 nM | 320 nM | 
COc1cccc(CNc2cccc(Oc3ccc(S(C)(=O)=O)cc3-c3cn(C)c(=O)c4cncn34)c2)c1 | 1530 nM | > 10000 nM | 1160 nM | 430 nM | 190 nM | 
CCS(=O)(=O)c1ccc(Oc2cccc(NS(=O)(=O)c3ccc(OC)cc3)c2)c(-c2cn(C)c(=O)c3cncn23)c1 |  |  |  | 200 nM | 140 nM | 
CCS(=O)(=O)c1ccc(Oc2cccc(NS(=O)(=O)c3cccs3)c2)c(-c2cn(C)c(=O)c3cncn23)c1 |  |  |  | 390 nM | 280 nM | 
CCS(=O)(=O)c1ccc(Oc2cccc(NCc3ccc(C#N)cc3)c2)c(-c2cn(C)c(=O)c3cncn23)c1 | 570 nM | > 10000 nM | 180 nM | 130 nM | 76 nM | 
CCS(=O)(=O)c1ccc(Oc2ccc(F)cc2)c(-c2cn(C)c(=O)c3cncn23)c1 | 940 nM | > 10000 nM | 780 nM | 200 nM | 220 nM | 
CCS(=O)(=O)Nc1ccc(Oc2ccc(F)cc2F)c(-c2cn(C)c(=O)c3[nH]ccc23)c1 [MIVEBRESIB] | 90 nM | > 10000 nM | 70 nM | 74 nM | 69 nM | 15 nM
